According to ChEMBL document CHEMBL1127726, “Substituted 1,3-dipropylxanthines as irreversible antagonists of A1 adenosine receptors” (J Med Chem, 1994):
Each block holds one molecule with its values, some of them ahead of it.

Tests used:
[1] = test system: Adenosine receptor A1 (Mesocricetus auratus); experiment: Loss of specific binding of [3H]CPX to the A1-adenosine receptor of DDT1 MF-2 (DDT) cells at a concentration of 1 uM
Adenosine receptor A1 = experiment: Specific binding of [3H]CPX to the A1-adenosine receptor
[2] = target: T1, Adenosine A2 receptor (Rattus norvegicus) (UniProt P29276+P30543); experiment: Loss of [3H]NECA binding to A2 adenosine receptor at 50 uM; format: protein assay
Procedure, shortened: (§1)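 PC12 monolayers, 1 day preconfluent, were exposed to xanthine in HBSS for 2 h at 37 °C, then washed 7 times (3 min each) in ligand-free HBSS. Membranes in Tris-Mg pH 7.4 were bound 2 h at room temperature with 1–10 nM [3H]NECA plus adenosine deaminase; 10 μM NECA defined nonspecific binding. Triplicate; Scatchard Bmax compared with control.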

Adenosine A2 receptor [3] = target: T2, Adenosine A2 receptor (Rattus norvegicus, UniProt P29276+P30543); experiment: Inhibition of [3H]NECA binding to A2 adenosine receptor of PC12 cell membranes; conditions: pc-12
[4] = target: T3, Adenosine receptor A1 (Homo sapiens) (UniProt P30542); experiment: Percent loss of [3H]CPX binding to A1 adenosine receptor of DDT1 MF-2 (DDT) cells 10 uM
T3 sequence (whole entry): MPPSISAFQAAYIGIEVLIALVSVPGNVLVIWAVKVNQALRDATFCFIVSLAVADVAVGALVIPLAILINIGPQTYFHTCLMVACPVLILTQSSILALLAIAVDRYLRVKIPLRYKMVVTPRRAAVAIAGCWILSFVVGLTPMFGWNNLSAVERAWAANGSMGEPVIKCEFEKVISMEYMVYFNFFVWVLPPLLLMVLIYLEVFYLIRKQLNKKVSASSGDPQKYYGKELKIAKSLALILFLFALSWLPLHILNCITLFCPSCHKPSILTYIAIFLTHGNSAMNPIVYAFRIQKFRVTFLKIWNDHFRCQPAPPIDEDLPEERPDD
Procedure, shortened: (§2)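 DDT1 MF-2 monolayers, 1 day preconfluent, were exposed to xanthine in HBSS for 2 h at 37 °C, then washed 5 times (3 min each) in ligand-free HBSS. Membranes in 50 mM Tris-HCl pH 7.4 with 5 mM MgCl2 were incubated 2 h at room temperature with 0.06–4 nM [3H]CPX; 10 μM N6-cyclopentyladenosine defined nonspecific binding. Triplicate; Scatchard Bmax versus control.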

Adenosine A2 receptor [5] = target: T2, Adenosine A2 receptor; experiment: Binding of [3H]NECA to A2 adenosine receptor (post-Xanthine); format: protein assay
[6] = target: T3, Adenosine receptor A1 (Homo sapiens); experiment: Percentage loss of [3H]- CPX binding in cells pretreated with a xanthine derivative at 50 uM
Procedure, shortened: as §2

[7] = target: T3, Adenosine receptor A1 (Homo sapiens); experiment: Loss of [3H]CPX binding to A1 adenosine receptor of DDT1 MF-2 (DDT) cells at 0.1 uM
Procedure, shortened: as §2

[8] = test system: Adenosine receptor A1 (Mesocricetus auratus); experiment: Loss of specific binding of [3H]CPX to the A1-adenosine receptor of DDT1 MF-2 (DDT) cells at a concentration of 10 uM
Adenosine A2 receptor [9] = target: T2, Adenosine A2 receptor; experiment: Binding of [3H]NECA to A2 adenosine receptor of PC12 cell membranes; conditions: pc-12
Procedure, shortened: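 PC12 cell membranes (0.1–0.2 mg protein) were incubated 2 h at room temperature in 50 mM Tris-HCl pH 7.4 with 5 mM MgCl2, 1 nM [3H]NECA, adenosine deaminase 2 units/mL, and 7–10 xanthine concentrations. Nonspecific binding was set with 10 μM NECA. Bound ligand was separated by filtration and counted by scintillation. Run in triplicate; IC50 from Hill plots.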

[10] = target: T1, Adenosine A2 receptor (Rattus norvegicus); experiment: Inhibition of [3H]NECA binding to A2 adenosine receptor of PC12 cell membranes at 50 uM; conditions: PC-12
Procedure, shortened: as §1

[11] = target: T3, Adenosine receptor A1 (Homo sapiens); experiment: Loss of [3H]CPX binding to A1 adenosine receptor of DDT1 MF-2 (DDT) cells at 0.05 uM
Procedure, shortened: as §2

[12] = target: T3, Adenosine receptor A1 (Homo sapiens); experiment: Loss of [3H]CPX binding to A1 adenosine receptor of DDT1 MF-2 (DDT) cells at 0.01 uM
Procedure, shortened: as §2

[13] = test system: Adenosine receptor A1 (Mesocricetus auratus); experiment: Loss of [3H]CPX binding to A1 adenosine receptor of DDT1 MF-2 (DDT) cells at 10 uM

Loss [1]: 0%
Compound: CCCn1c(=O)c2nc(C3CCCC3)[nH]c2n(CC(C)OC(=O)CBr)c1=O (centres undefined)

Kd (Adenosine receptor A1): 1.1 nM
Compound: CCCn1c(=O)c2[nH]c(C3CCCC3)nc2n(CC(C)OC(=O)CBr)c1=O (centres undefined)

Compound: CCCn1c(=O)c2nc(CNC(=O)c3cccc(S(=O)(=O)F)c3)[nH]c2n(CCC)c1=O
Loss [2]: 0%
IC50 (Adenosine A2 receptor [3]): 45000 nM
Loss [4]: 38%
Kd (Adenosine A2 receptor [5]): 40 nM
Loss [6]: 58%

Compound: CCCn1c(=O)c2nc(CNC(=O)c3ccc(S(=O)(=O)F)cc3)[nH]c2n(CCC)c1=O
Loss [1]: 72%
Loss [7]: 25%
Loss [8]: 85%
Kd (Adenosine A2 receptor [5]): 51 nM
IC50 (Adenosine A2 receptor [9]): 49000 nM
Loss [10]: 0%

Compound: O=C(OCCCn1c(=O)c2nc(C3CCCC3)[nH]c2n(CCCOC(=O)c2ccc(S(=O)(=O)F)cc2)c1=O)c1ccc(S(=O)(=O)F)cc1
Loss [8]: 50%

Compound: CCCn1c(=O)c2nc(C3CCCC3)[nH]c2n(CCCOC(=O)c2ccc(S(=O)(=O)F)cc2)c1=O
Loss [11]: 74%
IC50 (Adenosine A2 receptor [3]): 9000 nM
Kd (Adenosine A2 receptor [5]): 53 nM
Loss [12]: 60%

Compound: CCCn1c(=O)c2[nH]c(NC(=O)c3cccc(S(=O)(=O)F)c3)nc2n(CCC)c1=O
Kd (Adenosine receptor A1): 0.79 nM

Loss [8]: 28%
Compound: CCCn1c(=O)c2nc(CCNC(=O)CBr)[nH]c2n(CCC)c1=O

Compound: CCCn1c(=O)n(CCCOC(=O)c2ccc(S(=O)(=O)F)cc2)c(=O)c2[nH]c(C3CCCC3)nc21
IC50 (Adenosine A2 receptor [3]): > 100000 nM

Compound: CCCn1c(=O)c2nc(NC(=O)c3ccc(S(=O)(=O)F)cc3)[nH]c2n(CCC)c1=O
Loss [8]: 88%
Kd (Adenosine receptor A1): 1.1 nM

Compound: CCCn1c(=O)c2nc(CCCNC(=O)c3cccc(S(=O)(=O)F)c3)[nH]c2n(CCC)c1=O
Loss [8]: 30%

Loss [13]: 0%
Compound: CCCn1c(=O)c2nc(CNC(=O)c3ccccc3)[nH]c2n(CCC)c1=O

Compound: CCCn1c(=O)c2nc(CCCNC(=O)c3ccc(S(=O)(=O)F)cc3)[nH]c2n(CCC)c1=O
Loss [2]: 0%
IC50 (Adenosine A2 receptor [3]): 26000 nM
Kd (Adenosine A2 receptor [5]): 43 nM

Loss [8]: 7%
Compound: CCCn1c(=O)c2nc(CCCCCNC(=O)CBr)[nH]c2n(CCC)c1=O

Compound: O=C(OCCCn1c(=O)c2[nH]c(C3CCCC3)nc2n(CCCOC(=O)c2ccc(S(=O)(=O)F)cc2)c1=O)c1ccc(S(=O)(=O)F)cc1
Kd (Adenosine receptor A1): 0.82 nM

Compound: CCCn1c(=O)c2nc(NC(=O)c3cccc(S(=O)(=O)F)c3)[nH]c2n(CCC)c1=O
Loss [8]: 54%

Loss [8]: 0%
Compound: CCCn1c(=O)c2nc(-c3ccc(Cl)c([N+](=O)[O-])c3)[nH]c2n(CCC)c1=O

Compound: CCCn1c(=O)c2[nH]c(CCCNC(=O)c3cccc(S(=O)(=O)F)c3)nc2n(CCC)c1=O
Kd (Adenosine receptor A1): 0.86 nM

Compound: CCCn1c(=O)c2nc(C3CCCC3)[nH]c2n(CCCOC(=O)c2cccc(S(=O)(=O)F)c2)c1=O
Loss [1]: 11%

Compound: CCCn1c(=O)c2nc(CCNC(=O)c3ccc(S(=O)(=O)F)cc3)[nH]c2n(CCC)c1=O
Loss [8]: 72%
Kd (Adenosine receptor A1): 0.74 nM

Compound: CCCn1c(=O)c2nc(C3CCC(OC(=O)c4ccc(S(=O)(=O)F)cc4)C3)[nH]c2n(CCC)c1=O (centres undefined)
Loss [1]: 16%

Loss [8]: 16%
Compound: CCCn1c(=O)c2nc(CCCCCN3C(=O)C=CC3=O)[nH]c2n(CCC)c1=O

Loss [8]: 17%
Compound: CCCn1c(=O)c2nc(CNC(=O)CBr)[nH]c2n(CCC)c1=O
